Test results reported in ChEMBL document CHEMBL1129630, “Synthesis and structure-activity relationships of retinoid X receptor selective diaryl sulfide analogs of retinoic acid” (J Med Chem, 1996).

Columns and labels:
[1] = molecular target: T1, Retinoic acid receptor RXR-alpha (Homo sapiens, UniProt P19793); assay: Transcriptional activation of Retinoid X receptor RXR alpha;NA=not active; set-up: species or system Cercopithecidae
T1 sequence (P19793 whole entry): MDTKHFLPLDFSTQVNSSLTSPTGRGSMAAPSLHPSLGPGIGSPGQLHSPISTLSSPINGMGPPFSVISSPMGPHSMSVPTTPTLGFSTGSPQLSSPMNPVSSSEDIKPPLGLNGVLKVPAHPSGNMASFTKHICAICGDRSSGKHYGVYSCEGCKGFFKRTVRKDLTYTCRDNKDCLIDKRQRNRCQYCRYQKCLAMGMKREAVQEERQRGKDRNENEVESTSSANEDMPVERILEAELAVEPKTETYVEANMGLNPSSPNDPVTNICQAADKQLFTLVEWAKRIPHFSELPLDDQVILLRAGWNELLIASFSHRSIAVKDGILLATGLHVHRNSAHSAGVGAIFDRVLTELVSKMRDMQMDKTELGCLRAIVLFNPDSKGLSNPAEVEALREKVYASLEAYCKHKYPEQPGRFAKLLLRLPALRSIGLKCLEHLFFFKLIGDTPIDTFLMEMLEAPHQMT
Outline: (§1)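 CV-1 cells transiently cotransfected with the receptor construct and a reporter gene, with induced transcription measured. Activity is normalized to all-trans RA. EC50 is the concentration giving 50% of maximal observed response, from a single experiment in triplicate.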

[2] = species: Mus musculus; assay: Inhibition of Chondrogenesis in day 11 embryonic limb bud cells; settings: 264 h
[3] = molecular target: T2, Retinoic acid receptor gamma (Mus musculus, UniProt P18911); assay: Dissociation constant for binding to Retinoic acid receptor gamma;NA=not active
T2 sequence (P18911 whole entry): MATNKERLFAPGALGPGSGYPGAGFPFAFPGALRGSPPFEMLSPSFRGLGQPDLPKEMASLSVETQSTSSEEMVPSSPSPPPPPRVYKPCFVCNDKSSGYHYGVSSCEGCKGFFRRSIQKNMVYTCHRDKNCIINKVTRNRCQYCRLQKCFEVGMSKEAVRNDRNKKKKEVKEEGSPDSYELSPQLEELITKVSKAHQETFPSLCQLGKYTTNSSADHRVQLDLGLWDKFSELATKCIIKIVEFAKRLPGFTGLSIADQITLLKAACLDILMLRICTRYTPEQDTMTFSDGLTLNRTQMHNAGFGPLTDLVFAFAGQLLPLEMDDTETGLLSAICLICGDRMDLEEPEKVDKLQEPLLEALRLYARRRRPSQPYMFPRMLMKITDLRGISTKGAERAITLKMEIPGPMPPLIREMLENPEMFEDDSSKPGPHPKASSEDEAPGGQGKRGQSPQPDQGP
Outline: (§2)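 Competitive binding assays against each receptor subtype, with Kd values taken from competition.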

[4] = molecular target: T3, Retinoic acid receptor beta (Mus musculus, UniProt P22605); assay: Dissociation constant for binding to Retinoic acid receptor beta;NA=not active; outline: as §2
T3 sequence (P22605 whole entry): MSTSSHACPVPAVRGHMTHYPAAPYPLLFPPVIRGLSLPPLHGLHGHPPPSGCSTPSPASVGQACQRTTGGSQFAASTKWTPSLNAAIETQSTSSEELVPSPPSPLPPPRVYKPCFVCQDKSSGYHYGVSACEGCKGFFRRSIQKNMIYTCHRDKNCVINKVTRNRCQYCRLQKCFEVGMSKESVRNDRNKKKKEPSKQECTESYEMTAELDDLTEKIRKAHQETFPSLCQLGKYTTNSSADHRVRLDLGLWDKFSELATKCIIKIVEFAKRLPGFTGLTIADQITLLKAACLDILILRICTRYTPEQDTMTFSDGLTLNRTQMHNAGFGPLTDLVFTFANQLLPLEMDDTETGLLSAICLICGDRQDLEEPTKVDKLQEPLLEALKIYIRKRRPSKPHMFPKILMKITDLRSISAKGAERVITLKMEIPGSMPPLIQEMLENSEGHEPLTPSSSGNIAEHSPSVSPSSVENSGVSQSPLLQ

[5] = tested on: HL-60; assay: Induction of transglutaminase (TGase) activity in HL-60 cells; settings: Homo sapiens
[6] = molecular target: T4, Retinoic acid receptor gamma (Homo sapiens, UniProt P13631); assay: Transcriptional activation of Retinoic acid receptor RAR gamma; set-up: species or system Cercopithecidae; outline: as §1
T4 sequence (P13631 whole entry): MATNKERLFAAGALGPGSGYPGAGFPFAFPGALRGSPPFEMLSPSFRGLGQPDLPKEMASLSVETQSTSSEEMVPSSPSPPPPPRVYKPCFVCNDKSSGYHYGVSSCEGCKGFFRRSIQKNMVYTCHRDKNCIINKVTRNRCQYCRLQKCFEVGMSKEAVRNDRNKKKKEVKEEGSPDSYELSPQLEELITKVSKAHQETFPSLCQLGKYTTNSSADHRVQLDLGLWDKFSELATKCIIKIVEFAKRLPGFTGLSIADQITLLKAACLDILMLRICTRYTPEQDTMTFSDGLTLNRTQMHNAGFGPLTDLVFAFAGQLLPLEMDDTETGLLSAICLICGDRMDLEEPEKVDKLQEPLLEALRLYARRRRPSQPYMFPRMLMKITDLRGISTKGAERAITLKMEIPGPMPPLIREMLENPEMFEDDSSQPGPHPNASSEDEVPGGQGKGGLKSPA

[7] = molecular target: T5, Retinoic acid receptor beta (Homo sapiens, UniProt P10826); assay: Transcriptional activation of Retinoic acid receptor RAR beta; set-up: species or system Cercopithecidae; outline: as §1
T5 sequence (P10826 whole entry): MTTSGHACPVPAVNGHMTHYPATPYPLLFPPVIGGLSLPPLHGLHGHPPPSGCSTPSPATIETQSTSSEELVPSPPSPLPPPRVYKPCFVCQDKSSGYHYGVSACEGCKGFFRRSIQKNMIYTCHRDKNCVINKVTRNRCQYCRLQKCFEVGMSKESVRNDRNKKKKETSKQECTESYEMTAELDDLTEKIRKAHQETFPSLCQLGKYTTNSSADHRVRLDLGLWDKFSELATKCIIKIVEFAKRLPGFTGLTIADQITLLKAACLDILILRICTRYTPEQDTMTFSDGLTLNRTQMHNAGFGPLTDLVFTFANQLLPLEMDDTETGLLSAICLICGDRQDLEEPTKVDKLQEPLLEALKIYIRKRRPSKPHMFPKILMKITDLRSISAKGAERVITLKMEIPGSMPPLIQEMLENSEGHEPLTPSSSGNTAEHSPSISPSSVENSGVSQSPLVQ

[8] = molecular target: T1, Retinoic acid receptor RXR-alpha; assay: Transcriptional activation of Retinoid X receptor RXR alpha; set-up: species or system Cercopithecidae
Outline: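 Transient cotransfection of CV-1 cells with the receptor gene construct plus a reporter gene, read as induced transcription. Activity normalized to all-trans RA. EC50 taken as the concentration giving 50% of the maximal observed response. Single experiment, triplicate determinations.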

Row | SMILES | IC50 [2] | EC50 [5] | EC50 [6] | other results
1 | Cc1cc2c(cc1[S+]([O-])c1ccc(C(=O)O)cc1)C(C)(C)CCC2(C)C (stereo unspecified) | – | – | – | EC50 [1]: Not Active
2 | Cc1cc2c(cc1Sc1ccc(C(=O)O)cn1)C(C)(C)CCC2(C)C | 1000 nM | 100 nM | – | Kd [3]: Not Active; Kd [4]: Not Active
3 | CC1(C)CCC(C)(C)c2cc(Sc3ccc(C(=O)O)cc3)ccc21 | – | – | 340 nM | EC50 [7]: 570 nM; EC50 [8]: 770 nM
4 | Cc1cc2c(cc1Sc1ccc(C(=O)O)cc1)C(C)(C)CCC2(C)C | 910 nM | 200 nM | Not Active | –
